The text below walks through data of ChEMBL document CHEMBL2086296, “Synthesis of novel quinoline-2-one based chalcones of potential anti-tumor activity” (Eur J Med Chem, 2012).

Usually LC50 stands for the concentration lethal to half of the exposed cells or organisms. By GI50 is commonly meant the concentration giving 50% growth inhibition. Lower therefore signals more potent growth inhibition. One may read the TGI as the concentration at which net growth stops. High values mean less potent growth arrest, low ones more potent growth arrest.

A value given as a limit tells only on which side of the number the result lay.

Series [1] concerns A498. As to the kind of experiment: (§1) Cytotoxicity against human A498 cells after 24 hrs by SRB assay. It is filed as cell-based. To be noted: a498, 24 h. The essentials:
(§2)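 NCI 60-cell screen. Cells grown in RPMI 1640 with 5% FBS and 2 mM L-glutamine, seeded at 5,000–40,000 cells/well, preincubated 24 h at 37 °C in 5% CO2. Drug stock in DMSO, diluted in medium with gentamicin; five final concentrations, 100, 10, 1.0, 0.1 and […]. Time-zero plates were TCA-fixed. Protein read by SRB staining; GI50, TGI and LC50 taken relative to time-zero.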

For series [2], the system named is A498. The description is as §1. The format is functional. To be noted: A498, 24 h. In a few lines: (§3)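 NCI 60-line screen. Cells in RPMI 1640 with 5% FBS and 2 mM L-glutamine, seeded at 5,000–40,000 cells/well by doubling time, then incubated 24 h at 37 °C, 5% CO2 before dosing. Time-zero plates fixed with TCA at drug addition. DMSO stocks diluted in medium with gentamicin to five concentrations, […]. Protein read by SRB staining. GI50, TGI and LC50 derived relative to control and time-zero.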

For series [3], the system named is K562. In words: (§4) Cytotoxicity against human K562 cells after 24 hrs by SRB assay. It is filed as functional. To be noted: K562, 24 h. In a few lines: as §3
Background: In SRB staining, fixed cells bind dye roughly in proportion to their protein.

Series [4] concerns K562. The description is as §4. The format is cell-based. To be noted: k562, 24 h. In a few lines:
as §2

Series [5] relates to PC-3. In words: (§5) Cytotoxicity against human PC3 cells after 24 hrs by SRB assay. The format is functional. To be noted: PC-3, 24 h. In a few lines:
as §3

The test system of series [6] is PC-3. The series is described as §5. The format is cell-based. To be noted: pc-3, 24 h. The essentials: as §2
A further series relates to Mus musculus. As to the kind of experiment: Acute toxicity in athymic nude mouse assessed as mortality up to 400 mg/kg, ip after 2 weeks. It is filed as organism-based. To be noted: in vivo, 336 h. Also noted: dose 400 mg/kg, route intraperitoneal. In a few lines:
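Single ip injection in athymic nude mice, one mouse per dose at 400, 200 and 100 mg/kg, dosed at 0.1 mL/10 g body weight, with feed and water ad libitum. Animals observed for 2 weeks and sacrificed on >20% body weight loss or other signs of significant toxicity. If all three were sacrificed, 50, 25 and 12.5 mg/kg were tested next.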

Consider `O=C(/C=C/c1cc2ccccc2[nH]c1=O)c1ccc(O)cc1`, for which the LC50 in the series with A498 [1] is 47.8 µM; in the series on K562 [4], over 100 µM; in the series on PC-3 [6], over 100 µM. The GI50 in the series with A498 [2] is 8.44 µM; in the series with K562 [3] it was 3.89 µM; with PC-3 [5], 5.39 µM. Further, the TGI in the series on A498 [2] is 21.3 µM; in the series with K562 [3], over 100 µM; in the series with PC-3 [5] it was 55.3 µM.

Consider `O=C(/C=C/c1cc2ccccc2[nH]c1=O)/C=C/c1cc2ccccc2[nH]c1=O`, for which the Activity entry in the series with Mus musculus was “Non-toxic”.
